We go through one compound from PMC9407455 (Proceedings of the National Academy of Sciences of the …, 2022).

For this experiment, the system named is HeLa cell–derived xenografts. Nature of the experiment: Xenograft tumor assay. In kind it is in vivo, mice. The note with it: iJMJD6 25 mg/kg or JQ1 50 mg/kg alone or in combination, i.p. every other day. The method, boiled down:
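Female BALB/c nude mice inoculated with HeLa cells, randomized, and injected i.p. every other day with DMSO or test compound at indicated doses. Tumour growth curves and endpoint tumour weights recorded (mean ±SEM); tumour lysates immunoblotted.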

On to `Cc1sc2c(c1C)C(c1ccc(Cl)cc1)=N[C@@H](CC(=O)OC(C)(C)C)c1nnc(C)n1-2` [JQ1], for which the tumor suppressive effect result is “readily seen”.
